What all share (details): Sus scrofa
Assay [1] deals with Artery. Kind of assay: Vasorelaxant activity in pig endothelium-intact coronary artery assessed as inhibition of U46619-induced contraction. In kind it is functional. The procedure, abridged: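 Endothelium-intact porcine coronary rings at 2 g resting tension in Krebs-Henseleit, 37 °C, gassed with 95% O2/5% CO2. Rings were discarded if the mean KCl 30 mM contraction was under 4 g or bradykinin relaxation under 40%. PVP K30-complexed sample was given for 30 min. Cumulative U46619 was then added (0.1 nM to 1 µM). ED50 and Emax use % of the mean KCl 30 mM contraction; n = 8, separate hearts.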

For assay [2], the system named is Artery. Kind of assay: Vasorelaxant activity in pig endothelium-denuded coronary artery assessed as inhibition of potassium chloride-induced contraction at 50 ug/ml. It is filed as functional, tissue-based. Put shortly:
(§1)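 Endothelium-removed porcine coronary rings at 2 g resting tension in Krebs-Henseleit, 37 °C, 95% O2/5% CO2. Each ring was primed twice with KCl 30 mM and relaxed with bradykinin 1 µM. Test material, as a PVP K30 complex, was given for 30 min. Stepwise contractions were then made with 5-HT (10 nM to 10 µM), U46619 (0.1 nM to 1 µM) or KCl (10-70 mM). Tension is % of the mean of the two KCl 30 mM contractions; n = 7-11.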

Assay [3] relates to Artery. Nature of the assay: Vasorelaxant activity in pig endothelium-denuded coronary artery assessed as inhibition of U46619-induced contraction at 15 ug/ml. In kind it is functional, tissue-based. Put shortly: as §1
Assay [4] concerns Artery. Nature of the assay: Vasorelaxant activity in pig endothelium-denuded coronary artery assessed as inhibition of 5-hydroxytryptamine-induced contraction at 15 ug/ml. It is filed as functional, tissue-based. The procedure, abridged: as §1
Assay [5] has as its system Artery. Kind of assay: Vasorelaxant activity in pig endothelium-intact coronary artery assessed as reversible inhibition of U46619-induced contraction at 1 uM. In kind it is functional, tissue-based.
Assay [6] concerns Artery. Kind of assay: Vasorelaxant activity in pig endothelium-intact coronary artery assessed as inhibition of U46619-induced contraction at 50 ug/ml. In kind it is functional, tissue-based. The procedure, abridged:
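Porcine coronary rings with endothelium in Krebs-Henseleit solution at 37 °C, gassed with 95% O2/5% CO2, held at 2 g resting tension and equilibrated 100 min. Each ring was contracted twice with KCl 30 mM and relaxed with bradykinin 1 µM. Test material as a PVP complex was given for 30 min, then cumulative U46619 0.1 nM–1 µM. Contraction was expressed as % of the mean KCl response, giving ED50 and Emax; n=8.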

This note sets out measurements from ChEMBL document CHEMBL1154124, “Vascular effects of different lipophilic components of "Danshen", a traditional Chinese medicine, in the isolated porcine coronary artery” (2008).

Calls of active or inactive are those of the source. The rule behind the calls is not given here.

For `CC1(C)CCCc2c1ccc1c2C(=O)C(=O)c2c(CO)coc2-1` [PRZEWAQUINONE A], the Emax in assay [1] came to 29.2%. Moreover, the outcome in assay [2], in assay [3], in assay [4] and in assay [5] was Active.
In the case of `C[C@H]1COC2=C1C(=O)C(=O)c1c2ccc2c1CCCC2(C)C` [CRYPTOTANSHINONE], the Emax in assay [1] was determined as 64.9%. Also, the outcome in assay [6] was Active.
For `Cc1coc2c1C(=O)C(=O)c1c-2ccc2c1CCCC2(C)C` [TANSHINONE IIA], the maximal response (Emax) in assay [1] was 92.9%. In addition, the result in assay [6] was Active.
